Experimental findings from ChEMBL document CHEMBL4184138 (Bioorg Med Chem Lett, 2017) are described below.

Active and inactive are the calls of the source. The rule behind the calls is not given here.

Usually Ki stands for the dissociation constant of the complex between target and ligand, obtained from inhibition or displacement. In general, half-life refers to the time in which the quantity being followed falls by half.

The target in data set [1] is Delta-type opioid receptor (Rattus norvegicus, UniProt P33533). Briefly: Displacement of [3H]-DPDPE from delta opioid receptor in Wistar rat brain membranes preincubated for 3 hrs measured after 1 hr by scintillation counting method. The class given is cell membranes, Membrane. In a few lines:
(§1)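 Opioid receptor binding done on rat brain membranes. Affinity values are given as mean ± SEM of 8-12 measurements.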
For orientation: Loss of bound radioactivity is the signal in a displacement assay; it reports binding, not function.

The nature of data set [2]: Half life in Kunming mouse plasma at 500 uM by RP-HPLC analysis. It counts as ADME, cell-free. In short, it runs like this: (§2)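 Peptide stability was measured by incubation in 15% mouse brain homogenate or in mouse plasma, and the half-life was determined for each matrix.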
The target of the next data set is Mu-type opioid receptor (Rattus norvegicus, UniProt P33535). Briefly: Displacement of [3H]-DAMGO from mu opioid receptor in Wistar rat brain membranes preincubated for 1 hr measured after 1hr by scintillation counting method. The class given is cell membranes, Membrane. In a few lines:
as §1

A further data set is filed under the species Rattus norvegicus. The data set is described as follows: Selectivity ratio of Ki from delta opioid receptor in Wistar rat brain membranes to Ki from mu opioid receptor in Wistar rat brain membranes. The class given is cell membranes.
Data set [3] can be described thus: Half life in Kunming mouse 15% brain homogenate at 500 uM by RP-HPLC analysis. The class given is ADME, tissue-based. In short, it runs like this: as §2
Data set [4] concerns Mus musculus. Briefly: Antinociceptive activity in Kunming mouse assessed as increase in latency to withdrawal at 10 mg/kg, sc measured up to 5 to 45 mins post dose in presence of opioid antagonist naloxone by tail-flick test. The class given is functional, organism-based. Background: Thermal pain tests record how soon the animal reacts.
Data set [5] concerns Mus musculus. The data set is described as follows: Antinociceptive activity in Kunming mouse assessed as increase in latency to withdrawal by measuring AUC at 20 nmol/kg, i.c.v measured up to 45 mins post dose by tail-flick test. It counts as functional, organism-based. Set-up: dose 20 nmol/kg, time < 0.75 hr. In short, it runs like this:
(§3)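 Mouse tail-flick test. A single fixed dose was given, either 20 nmol/kg i.c.v. or 10 mg/kg s.c. Antinociception was followed as a time course, and the area under the effect-time curve (A.U.C) was calculated.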

Data set [6] deals with Mus musculus. Briefly: Antinociceptive activity in Kunming mouse assessed as increase in latency to withdrawal by measuring AUC at 10 mg/kg, sc measured up to 45 mins post dose by tail-flick test. It counts as functional, organism-based. Set-up: dose 10 mg/kg, time < 0.75 hr. In short, it runs like this:
as §3

Chain of Delta-type opioid receptor (P33533 whole entry): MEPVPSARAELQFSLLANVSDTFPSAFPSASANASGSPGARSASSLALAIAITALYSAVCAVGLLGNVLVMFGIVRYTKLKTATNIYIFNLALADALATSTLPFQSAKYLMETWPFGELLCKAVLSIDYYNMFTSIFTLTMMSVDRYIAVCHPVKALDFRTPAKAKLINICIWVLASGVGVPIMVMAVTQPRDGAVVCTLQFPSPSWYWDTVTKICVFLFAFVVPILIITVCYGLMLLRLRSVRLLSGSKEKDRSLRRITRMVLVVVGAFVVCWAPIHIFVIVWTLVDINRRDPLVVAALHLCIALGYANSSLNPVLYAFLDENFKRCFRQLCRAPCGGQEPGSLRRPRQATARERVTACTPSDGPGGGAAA
Chain of Mu-type opioid receptor (P33535 whole entry): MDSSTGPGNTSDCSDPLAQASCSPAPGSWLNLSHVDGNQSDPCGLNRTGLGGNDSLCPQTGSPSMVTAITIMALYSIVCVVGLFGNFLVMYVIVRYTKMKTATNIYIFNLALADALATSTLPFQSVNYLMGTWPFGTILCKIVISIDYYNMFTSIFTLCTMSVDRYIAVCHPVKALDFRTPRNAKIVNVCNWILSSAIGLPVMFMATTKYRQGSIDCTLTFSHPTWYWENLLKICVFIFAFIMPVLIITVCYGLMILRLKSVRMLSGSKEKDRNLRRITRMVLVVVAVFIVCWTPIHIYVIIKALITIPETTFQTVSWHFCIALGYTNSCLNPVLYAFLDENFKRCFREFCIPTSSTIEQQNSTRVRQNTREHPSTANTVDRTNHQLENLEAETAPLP

`C[C@@H](NC(=O)[C@H](Cc1ccc(O)cc1)NC(=N)N)C(=O)NCC(=O)N[C@@H](Cc1c[nH]c2ccccc12)C(=O)N[C@@H](Cc1ccc(Cl)cc1)C(N)=O`: the results for the Ki (in data set [1]; at Mu-type opioid receptor) were 2.03 µM and 0.0032 µM, respectively. In addition, the half-life at 500 µM in data set [2] was 4.73 h; in data set [3], 7.25 h. The Ratio Ki in the data set filed under Rattus norvegicus is 635. For the same compound, in the data set on Mus musculus [4], the outcome was inactive. For the same compound, the AUC with Mus musculus [5] was found to be 650; in the data set with Mus musculus [6], 1400.

With `C[C@@H](NC(=O)[C@H](Cc1ccc(O)cc1)NC(=N)N)C(=O)NCC(=O)N[C@@H](Cc1c[nH]c2ccccc12)C(=O)N[C@@H](Cc1ccccc1)C(N)=O`, the results for the Ki (in data set [1]; at Mu-type opioid receptor) were 3.87 µM and 0.00181 µM, respectively. Moreover, the results for the half-life at 500 µM in data set [2] and in data set [3] were 4.08 h and 7.4 h, respectively. Moreover, the Ratio Ki in the data set listed under Rattus norvegicus was found to be 2140. Moreover, the AUC with Mus musculus [5] is 1160; with Mus musculus [6], 631.

Turning to `C[C@@H](NC(=O)[C@@H](N)Cc1ccc(O)cc1)C(=O)NCC(=O)N[C@@H](Cc1c[nH]c2ccccc12)C(=O)N[C@@H](Cc1ccccc1)C(N)=O`, the Ki turned out to be 4.05 µM in data set [1] and 0.0133 µM at Mu-type opioid receptor. Moreover, the half-life at 500 µM in data set [2] came out at 2.51 h; in data set [3], 3.66 h. Moreover, in the data set filed under Rattus norvegicus, the Ratio Ki came out at 305. Also, the results for the AUC with Mus musculus [5] and in the data set with Mus musculus [6] were 336 and 304, respectively.

In the case of `C[C@@H](NC(=O)[C@@H](N)Cc1ccc(O)cc1)C(=O)NCC(=O)N[C@@H](Cc1c[nH]c2ccccc12)C(=O)N[C@@H](Cc1ccc(Cl)cc1)C(N)=O`, the Ki in data set [1] worked out at 4.06 µM; on Mu-type opioid receptor, 0.0077 µM. Further, the half-life at 500 µM in data set [2] turned out to be 2.84 h; in data set [3] it was 4.2 h. Moreover, the Ratio Ki in the data set filed under Rattus norvegicus is 528. The AUC is 246 in the data set on Mus musculus [5] and 570 in the data set with Mus musculus [6].

With `NC(=O)[C@H](Cc1ccccc1)NC(=O)[C@H](Cc1c[nH]c2ccccc12)NC(=O)[C@@H]1CCCN1C(=O)[C@@H](N)Cc1ccc(O)cc1`, the AUC with Mus musculus [5] turned out to be 271; in the data set with Mus musculus [6], 693.
